From ChEMBL document CHEMBL1921681, “Difluoromethylbenzoxazole pyrimidine thioether derivatives: a novel class of potent non-nucleoside HIV-1 reverse transcriptase inhibitors” (J Med Chem, 2011)
≈ marks a conversion by molar mass, not a printed value.

Key:
[1] = tested on: Human immunodeficiency virus 1; test: Antiviral activity against Human immunodeficiency virus 1 3B infected in human MT4 cells stably transformed with HIV1 LTR-EGFP after 3 days by fluorescence microscopic analysis; format: functional, organism-based; conditions: MT4, 72 h
How it was run: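 MT4 cells carrying an HIV LTR-EGFP reporter (150 000 cells/mL) infected with HIV-1 IIIB at MOI 0.01, with or without graded inhibitor concentrations. After 3 days, replication read as EGFP fluorescence and expressed as EC50. Cell line maintained in RPMI 1640 with 10% heat-inactivated FCS, 2 mM L-glutamine, gentamicin, G418, at 37 °C, 5% CO2.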

[2] = Selectivity ratio of CC50 for mock-infected human MT4 cells to EC50 for Human immunodeficiency virus 1 3B infected in human MT4 cells; format: ADME, cell-based; conditions: read-out: Ratio CC50/EC50
How it was run: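 Ratio of two values run in parallel. CC50 came from mock-infected CMV-EGFP MT4 cells (150 000 cells/mL, 3 days, EGFP fluorescence). EC50 came from MT4-LTR-EGFP cells (150 000 cells/mL) infected with HIV-1 IIIB at MOI 0.01 with or without inhibitor, with replication read as EGFP fluorescence after 3 days. SI = CC50/EC50.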

[3] = tested on: Human immunodeficiency virus 1; test: Antiviral activity against Human immunodeficiency virus 1 HXB2 harboring reverse transcriptase K103N and Y181C mutant infected in human MT4 cells stably transformed with HIV1 LTR-EGFP after 3 days by fluorescence microscopic analysis; format: functional, organism-based; conditions: Human immunodeficiency virus 1, HXB2, MT4, 72 h
[4] = Cytotoxicity against mock infected human MT4 cells after 3 days by EGFP fluorescence microscopic analysis; format: cell-based
How it was run: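 Mock-infected MT4 cells stably carrying a CMV-EGFP reporter, seeded at 150 000 cells/mL and cultured with or without serial compound concentrations. MT4 cells kept in RPMI 1640 with 10% heat-inactivated FCS, 2 mM L-glutamine, 0.1% NaHCO3, gentamicin and G418, at 37 °C under 5% CO2. After 3 days, proliferation was read as EGFP fluorescence, giving CC50.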

[5] = tested on: Human immunodeficiency virus 1; test: Selectivity ratio of EC50 for Human immunodeficiency virus 1 HXB2 harboring reverse transcriptase K103N and Y181C mutant infected in human MT4 cells to EC50 for Human immunodeficiency virus 1 3B infected in human MT4 cells; format: functional
[6] = target: Cytochrome P450 3A4 (Homo sapiens, UniProt P08684); test: Inhibition of CYP3A4; format: ADME
Chain of Cytochrome P450 3A4 (P08684 whole entry): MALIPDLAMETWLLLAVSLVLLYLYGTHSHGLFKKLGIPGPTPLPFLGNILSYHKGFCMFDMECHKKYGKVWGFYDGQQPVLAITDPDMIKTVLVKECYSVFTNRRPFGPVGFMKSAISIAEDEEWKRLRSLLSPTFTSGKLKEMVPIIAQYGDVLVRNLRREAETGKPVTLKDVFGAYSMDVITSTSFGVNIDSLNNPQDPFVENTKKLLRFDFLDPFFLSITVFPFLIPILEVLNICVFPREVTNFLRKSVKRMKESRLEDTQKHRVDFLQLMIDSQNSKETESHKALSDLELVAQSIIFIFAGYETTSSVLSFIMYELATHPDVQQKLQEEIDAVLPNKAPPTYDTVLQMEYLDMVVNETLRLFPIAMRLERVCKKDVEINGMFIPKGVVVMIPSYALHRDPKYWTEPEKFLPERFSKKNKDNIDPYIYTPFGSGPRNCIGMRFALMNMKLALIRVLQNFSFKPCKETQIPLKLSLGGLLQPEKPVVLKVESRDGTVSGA

[7] = Lipophilicity, log D of the compound; format: physicochemical; conditions: octanol/water
[8] = Dissociation constant, pKa of the compound; format: physicochemical
[9] = Apparent permeability of the compound across human Caco2 cells; format: ADME, cell-based; conditions: Caco-2
[10] = target: Cytochrome P450 2C9 (Homo sapiens, UniProt P11712); test: Inhibition of CYP2C9; format: ADME
Chain of Cytochrome P450 2C9 (P11712 whole entry): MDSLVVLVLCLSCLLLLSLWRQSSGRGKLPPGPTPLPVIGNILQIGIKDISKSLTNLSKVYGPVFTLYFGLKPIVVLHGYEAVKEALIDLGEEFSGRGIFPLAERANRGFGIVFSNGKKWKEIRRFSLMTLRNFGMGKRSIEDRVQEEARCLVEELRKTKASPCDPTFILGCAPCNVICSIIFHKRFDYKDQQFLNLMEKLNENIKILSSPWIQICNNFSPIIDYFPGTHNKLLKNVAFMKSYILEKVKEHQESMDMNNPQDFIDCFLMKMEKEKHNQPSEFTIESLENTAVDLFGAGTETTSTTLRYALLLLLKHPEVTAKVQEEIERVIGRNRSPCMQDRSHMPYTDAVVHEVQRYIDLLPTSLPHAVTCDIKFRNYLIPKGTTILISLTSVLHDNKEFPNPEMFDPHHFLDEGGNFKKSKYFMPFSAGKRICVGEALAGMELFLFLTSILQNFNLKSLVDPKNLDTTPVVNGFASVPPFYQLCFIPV

[11] = Aqueous solubility of the compound; format: physicochemical; conditions: buffer
[12] = target: Cytochrome P450 2D6 (Homo sapiens, UniProt P10635); test: Inhibition of CYP2D6; format: ADME
Chain of Cytochrome P450 2D6 (P10635 whole entry): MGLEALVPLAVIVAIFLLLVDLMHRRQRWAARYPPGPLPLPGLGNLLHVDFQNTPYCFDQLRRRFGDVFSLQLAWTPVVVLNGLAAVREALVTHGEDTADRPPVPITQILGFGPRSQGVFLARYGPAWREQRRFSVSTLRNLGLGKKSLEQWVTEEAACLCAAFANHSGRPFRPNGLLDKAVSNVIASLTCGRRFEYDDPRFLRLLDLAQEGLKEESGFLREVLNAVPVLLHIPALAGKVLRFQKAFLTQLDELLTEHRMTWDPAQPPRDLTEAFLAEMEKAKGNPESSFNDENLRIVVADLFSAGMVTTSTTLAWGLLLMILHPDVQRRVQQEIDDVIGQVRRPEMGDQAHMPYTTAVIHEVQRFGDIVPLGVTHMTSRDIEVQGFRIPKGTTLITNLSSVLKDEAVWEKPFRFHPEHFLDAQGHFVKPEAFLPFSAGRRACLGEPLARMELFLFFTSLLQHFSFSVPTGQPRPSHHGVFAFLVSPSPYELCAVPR

[13] = Metabolic stability of the compound in human liver microsomes after 15 mins; format: ADME, Microsome; conditions: read-out: Stability

SMILES | EC50 [1] | selectivity ratio [2] | EC50 [3] | CC50 at 72 h [4] | also measured
COCc1ccnc(SC(F)(F)c2nc3ccccc3o2)n1 | 0.66 µM | > 142 | > 98.4 µM | > 98.4 µM | –
FC(F)(Sc1ncccn1)c1nc2ccccc2o1 | 3.14 µM | – | – | – | –
Cc1ccnc(SC(F)(F)c2nc3c(Cl)cccc3o2)n1 | 0.098 µM | > 1000 | 79 µM | > 98.4 µM | Ratio EC50 [5]: 30
Nc1ccnc(SC(F)(F)c2nc3ccccc3o2)n1 | 0.26 µM | 129 | > 33 µM | 33.5 µM | –
CC(=O)Nc1ccnc(SC(F)(F)c2nc3ccccc3o2)n1 | 43.3 µM | > 2.3 | > 98.4 µM | > 98.4 µM | –
CC(C)c1ccnc(SC(F)(F)c2nc3ccccc3o2)n1 | 0.13 µM | > 774 | > 98.4 µM | > 98.4 µM | –
Cc1ccnc(SC(F)(F)c2nc3ccccc3o2)n1 | 0.11 µM | > 800 | 67 µM | > 100 µM | inhibition (INH) [6]: < 30%; logD [7]: 3.9; pKa [8]: 3.6; Papp [9]: 34.6 ×10⁻⁶ cm/s; inhibition (INH) [10]: < 30%; solubility [11]: 200 µM (≈ 58.7 µg/mL); inhibition (INH) [12]: < 30%; remaining at 0.25 h [13]: 90%
FC(F)(Sc1nccc(C2CC2)n1)c1nc2ccccc2o1 | 0.16 µM | 484 | 67.9 µM | 77.5 µM | –
Cc1cc(C)nc(SC(F)(F)c2nc3ccccc3o2)n1 | 0.95 µM | > 100 | 77.2 µM | > 98.4 µM | pKa [8]: 1.3
c1cnc(SCc2nc3ccccc3o2)nc1 | 35.3 µM | – | – | – | –
Cc1ccnc(SC(F)(F)c2nc3c(C)cccc3o2)n1 | 0.17 µM | > 570 | > 98.4 µM | > 98.4 µM | –
Cc1ccnc(S(=O)(=O)C(F)(F)c2nc3ccccc3o2)n1 | 7.9 µM | 8 | > 61 µM | 61 µM | –
Nc1ccnc(SC(F)(F)c2nc3c(Cl)cccc3o2)n1 | > 28 µM | < 1 | > 28 µM | 28.8 µM | Ratio EC50 [5]: 30
Cc1ccnc(SC(F)(F)c2nc3cccc(C)c3o2)n1 | 0.2 µM | > 490 | 55.4 µM | > 98.4 µM | –
Cc1cccc2oc(C(F)(F)Sc3nccc(N)n3)nc12 | 0.83 µM | 24 | > 20 µM | 20 µM | –
CCc1ccnc(SC(F)(F)c2nc3ccccc3o2)n1 | 0.0064 µM | > 15000 | 57 µM | > 98 µM | –
Cc1ccnc(SC(F)(F)c2nc3cccc(Cl)c3o2)n1 | 0.14 µM | > 700 | 60 µM | > 98.4 µM | Ratio EC50 [5]: 30
